Active and inactive are the calls of the source.
Assays:
[1] = target: Free fatty acid receptor 1 (Homo sapiens, UniProt O14842); assay: Agonist activity at human GPR40 expressed in CHOA12 cells assessed as induction of Ca2+ mobilization by FLIPR assay; assay type: functional, cell-based
[2] = Stability in human liver microsomes assessed as parent compound remaining at 1 to 3 uM incubated for 20 mins in presence NADPH measured up to 90 mins by LC/MS/MS analysis; assay type: ADME, microsome; details: liver microsomes, read-out: Stability
Summary of the method: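 Human or rat liver microsomal incubations. The read-outs were % parent remaining, % D-ring dealkylation metabolites, % GSH adducts, and half-life (min). The metabolites followed were CYP450-mediated oxidative de-alkylation products (phenols) and GSH conjugates.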

[3] = Half life in human liver microsomes at 1 to 3 uM incubated for 20 mins in presence NADPH measured up to 90 mins by LC/MS/MS analysis; assay type: ADME, microsome; details: liver microsomes
[4] = Half life in rat liver microsomes at 1 to 3 uM incubated for 20 mins in presence NADPH measured up to 90 mins by LC/MS/MS analysis; assay type: ADME, microsome; details: liver microsomes
[5] = Half life in CD1 mouse at 1 mg/kg, iv administered as bolus dose or 1 mg/kg, po administered as single dose measured up to 24 hrs post dose by LC-MS/MS analysis; assay type: ADME, organism-based; details: in vivo
[6] = Volume of distribution at steady state in CD1 mouse at 1 mg/kg, iv via bolus dose or 1 mg/kg, po administered as single dose measured up to 24 hrs post dose by LC-MS/MS analysis; assay type: ADME, organism-based; details: in vivo, read-out: Vdss
[7] = Oral bioavailability in C57BL6 mouse at 1 mg/kg administered as single dose measured up to 24 hrs post dose by LC-MS/MS analysis; assay type: ADME, organism-based; details: in vivo
[8] = Cmax in Sprague-Dawley rat at 3 mg/kg, po administered as single dose measured up to 24 hrs post dose by LC-MS/MS analysis; assay type: ADME, organism-based; design: dose 3 mg/kg, route oral; details: in vivo
[9] = Tmax in Sprague-Dawley rat at 3 mg/kg, po administered as single dose measured up to 24 hrs post dose by LC-MS/MS analysis; assay type: ADME, organism-based; details: in vivo
[10] = Half life in Sprague-Dawley rat at 1 mg/kg, iv administered as single dose measured up to 24 hrs post dose by LC-MS/MS analysis; assay type: ADME, organism-based; details: in vivo
[11] = Clearance in Sprague-Dawley rat at 1 mg/kg, iv administered as single dose measured up to 24 hrs post dose by LC-MS/MS analysis; assay type: ADME, organism-based; details: in vivo
[12] = Volume of distribution at steady state in Sprague-Dawley rat at 1 mg/kg, iv administered as single dose measured up to 24 hrs post dose by LC-MS/MS analysis; assay type: ADME, organism-based; details: in vivo, read-out: Vdss
[13] = Oral bioavailability in Sprague-Dawley rat at 3 mg/kg administered via gavage as single dose measured up to 24 hrs post dose by LC-MS/MS analysis; assay type: ADME, organism-based; details: in vivo
[14] = Cmax in Beagle dog at 1 mg/kg, po administered as single dose measured up to 24 hrs post dose by LC-MS/MS analysis; assay type: ADME, organism-based, Canis lupus familiaris; design: dose 1 mg/kg, route oral; details: in vivo
[15] = Tmax in Beagle dog at 1 mg/kg, po administered as single dose measured up to 24 hrs post dose by LC-MS/MS analysis; assay type: ADME, organism-based, Canis lupus familiaris; details: in vivo
[16] = Half life in Beagle dog at 0.5 mg/kg, iv administered as single dose measured up to 24 hrs post dose by LC-MS/MS analysis; assay type: ADME, organism-based, Canis lupus familiaris; details: in vivo
[17] = Clearance in Beagle dog at 0.5 mg/kg, iv administered as single dose measured up to 24 hrs post dose by LC-MS/MS analysis; assay type: ADME, organism-based, Canis lupus familiaris; details: in vivo
[18] = Volume of distribution at steady state in Beagle dog at 0.5 mg/kg, iv administered as single dose measured up to 24 hrs post dose by LC-MS/MS analysis; assay type: ADME, organism-based, Canis lupus familiaris; details: in vivo, read-out: Vdss
[19] = Oral bioavailability in Beagle dog at 1 mg/kg administered via gavage as single dose measured up to 24 hrs post dose by LC-MS/MS analysis; assay type: ADME, organism-based, Canis lupus familiaris; details: in vivo
[20] = Cmax in cynomolgus monkey at 1 mg/kg, po administered as single dose measured up to 24 hrs post dose by LC-MS/MS analysis; assay type: ADME, organism-based, Macaca fascicularis; design: dose 1 mg/kg, route oral; details: in vivo
[21] = Tmax in cynomolgus monkey at 1 mg/kg, po administered as single dose measured up to 24 hrs post dose by LC-MS/MS analysis; assay type: ADME, organism-based, Macaca fascicularis; details: in vivo
[22] = Volume of distribution at steady state in cynomolgus monkey at 0.5 mg/kg, iv administered as single dose measured up to 24 hrs post dose by LC-MS/MS analysis; assay type: ADME, organism-based, Macaca fascicularis; details: in vivo, read-out: Vdss
Mus musculus [23] = assay: Antidiabetic activity in po dosed C57BL/6J mouse assessed as reduction of plasma glucose excursion administered 1 hr prior to glucose challenge measured after 120 mins by IPGTT; assay type: functional, organism-based
Mus musculus [24] = assay: Antidiabetic activity in C57BL/6J mouse assessed as glucose lowering effect at 0.1 mg/kg, po administered 1 hr prior to glucose challenge measured after 120 mins by IPGTT; assay type: functional, organism-based
Mus musculus [25] = assay: Antidiabetic activity in C57BL/6J mouse assessed as increase in plasma insulin levels at 3 mg/kg, po administered 1 hr prior to glucose challenge measured after 120 mins during OGTT by ELISA; assay type: functional, organism-based
Mus musculus [26] = assay: Antidiabetic activity in C57BL/6J mouse assessed as reduction in plasma glucose excursion at 3 mg/kg, po administered 1 hr prior to glucose challenge measured after 120 mins by OGTT assay; assay type: functional, organism-based
[27] = target: T1, Amine oxidase [flavin-containing] B (Homo sapiens, UniProt P27338); assay: Inhibition of MAO-B (unknown origin)
T1 sequence (P27338 whole entry): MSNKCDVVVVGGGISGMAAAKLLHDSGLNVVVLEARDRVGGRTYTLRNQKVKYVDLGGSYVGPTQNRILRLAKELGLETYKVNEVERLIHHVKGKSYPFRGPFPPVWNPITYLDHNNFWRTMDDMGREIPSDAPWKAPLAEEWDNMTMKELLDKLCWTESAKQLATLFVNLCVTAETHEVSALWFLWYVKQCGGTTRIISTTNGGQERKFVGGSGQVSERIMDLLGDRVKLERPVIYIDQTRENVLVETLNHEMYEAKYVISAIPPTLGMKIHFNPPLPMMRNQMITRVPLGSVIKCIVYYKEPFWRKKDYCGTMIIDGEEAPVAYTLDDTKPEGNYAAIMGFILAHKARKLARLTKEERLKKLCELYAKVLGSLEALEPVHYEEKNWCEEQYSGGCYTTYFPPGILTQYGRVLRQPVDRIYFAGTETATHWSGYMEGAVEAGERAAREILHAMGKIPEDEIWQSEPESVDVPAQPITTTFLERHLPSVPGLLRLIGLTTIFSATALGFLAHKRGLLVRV

Homo sapiens = species on record: Homo sapiens; assay: Inhibition of FFAR (unknown origin) at <10 uM
Summary of the method: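 Part of a proprietary selectivity counterscreen panel covering GPCRs (including the related free fatty acid receptors), nuclear hormone receptors, transporters, ion channels and hERG. Activity was scored against a 10 µM threshold.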

[28] = target: Voltage-gated inwardly rectifying potassium channel KCNH2 (Homo sapiens, UniProt Q12809); assay: Inhibition of human ERG (unknown origin) at <10 uM
Voltage-gated inwardly rectifying potassium channel KCNH2, sequence (Q12809 whole entry): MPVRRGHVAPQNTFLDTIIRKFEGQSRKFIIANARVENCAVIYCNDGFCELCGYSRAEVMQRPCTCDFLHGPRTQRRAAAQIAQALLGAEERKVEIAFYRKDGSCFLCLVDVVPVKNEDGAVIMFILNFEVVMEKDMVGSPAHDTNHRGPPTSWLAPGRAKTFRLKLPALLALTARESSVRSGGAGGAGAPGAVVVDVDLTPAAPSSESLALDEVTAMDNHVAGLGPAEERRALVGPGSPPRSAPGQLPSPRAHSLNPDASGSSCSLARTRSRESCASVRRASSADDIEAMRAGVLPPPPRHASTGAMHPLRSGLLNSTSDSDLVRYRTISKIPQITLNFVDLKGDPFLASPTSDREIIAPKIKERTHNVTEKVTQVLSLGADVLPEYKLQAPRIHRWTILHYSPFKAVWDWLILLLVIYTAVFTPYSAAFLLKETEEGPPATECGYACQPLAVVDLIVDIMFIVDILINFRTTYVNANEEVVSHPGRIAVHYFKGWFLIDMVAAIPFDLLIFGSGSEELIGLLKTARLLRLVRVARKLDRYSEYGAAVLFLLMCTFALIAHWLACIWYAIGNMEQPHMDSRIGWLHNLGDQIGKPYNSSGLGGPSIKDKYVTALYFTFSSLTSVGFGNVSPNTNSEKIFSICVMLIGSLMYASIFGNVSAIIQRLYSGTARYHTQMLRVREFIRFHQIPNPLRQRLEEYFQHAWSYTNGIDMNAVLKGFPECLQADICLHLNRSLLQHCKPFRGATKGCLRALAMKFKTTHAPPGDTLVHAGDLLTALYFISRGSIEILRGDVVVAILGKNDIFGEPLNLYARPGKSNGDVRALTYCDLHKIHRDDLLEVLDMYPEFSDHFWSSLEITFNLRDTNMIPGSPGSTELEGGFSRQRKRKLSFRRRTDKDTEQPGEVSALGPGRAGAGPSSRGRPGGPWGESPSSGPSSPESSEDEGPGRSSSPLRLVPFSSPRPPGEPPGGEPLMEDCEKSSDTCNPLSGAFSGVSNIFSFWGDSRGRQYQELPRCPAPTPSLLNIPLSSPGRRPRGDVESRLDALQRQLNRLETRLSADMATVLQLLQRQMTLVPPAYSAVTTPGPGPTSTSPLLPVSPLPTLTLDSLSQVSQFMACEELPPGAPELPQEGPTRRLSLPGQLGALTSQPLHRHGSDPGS

Free fatty acid receptor 1, sequence (O14842 whole entry): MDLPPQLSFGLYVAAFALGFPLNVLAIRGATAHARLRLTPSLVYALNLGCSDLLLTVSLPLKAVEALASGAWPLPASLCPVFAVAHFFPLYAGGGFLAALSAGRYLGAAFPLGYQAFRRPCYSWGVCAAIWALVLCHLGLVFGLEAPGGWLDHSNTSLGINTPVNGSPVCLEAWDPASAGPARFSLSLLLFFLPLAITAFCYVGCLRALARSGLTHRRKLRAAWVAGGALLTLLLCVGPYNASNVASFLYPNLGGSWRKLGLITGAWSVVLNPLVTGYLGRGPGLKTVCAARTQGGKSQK

- EC50 [1]: 0.07 µM
- remaining at 20 min, up to 3 µM [2]: 89%
- half-life [3]: 1.7 h
- half-life [4]: 1.35 h
- half-life [5]: 3.1 h
- Vd [6]: 0.4 L/kg
- bioavailability [7]: 100%
- Cmax [8]: 3500 nM
- Tmax [9]: 1.3 h
- half-life [10]: 4 h
- clearance [11]: 3.4 mL/min/kg
- Vd [12]: 0.3 L/kg
- bioavailability [13]: 47%
- Cmax [14]: 1200 nM
- Tmax [15]: 0.8 h
- half-life [16]: 5.2 h
- clearance [17]: 2.2 mL/min/kg
- Vd [18]: 0.6 L/kg
- bioavailability [19]: 62%
- Cmax [20]: 1400 nM
- Tmax [21]: 5 h
- Vd [22]: 0.7 L/kg
- IC50 [27]: 6 µM
- inhibition (Homo sapiens): inactive
Compound: COc1cc(N2CC[C@@H](Oc3ccc(N4N=C(C(F)(F)F)[C@@H](C)[C@@H]4CC(=O)O)cc3)[C@H](C)C2)c(Cl)cn1
- Activity (Mus musculus [23]): Dose-dependent effect
- Activity (Mus musculus [24]): Active
- Activity (Mus musculus [25]): Active
- Activity (Mus musculus [26]): Active
- inhibition (INH) [28]: Not Active

Reference: ChEMBL document CHEMBL4020824, “Discovery of Potent and Orally Bioavailable Dihydropyrazole GPR40 Agonists” (J Med Chem, 2018)
